The source of these data is ChEMBL document CHEMBL1275458, “First molecular characterization of group B streptococci with reduced penicillin susceptibility” (2008).

In test [1] the test system is Streptococcus agalactiae. The experiment in a line: Antimicrobial activity against penicillin-resistant Streptococcus agalactiae B514 by agar dilution method. The class given is functional. The method in brief:
(§1)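 Agar dilution MICs run per the CLSI recommendation. S. pneumoniae ATCC 49619 was included as the quality control strain. β-lactams tested were penicillin G, penicillin V, ampicillin, oxacillin, cefazolin, cefepime, cefotaxime, ceftizoxime and meropenem. Test strains were S. agalactiae clinical sputum isolates and ATCC strains BAA-611 and 12403.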
(In agar dilution the substance is mixed into plates at graded concentrations.)

The subject of test [2] is Streptococcus agalactiae. The experiment in a line: Antimicrobial activity against penicillin-susceptible Streptococcus agalactiae ATCC BAA-611 by agar dilution method.
Test [3] has as its system Streptococcus agalactiae. The test is described as follows: Antimicrobial activity against penicillin-resistant Streptococcus agalactiae B503 by agar dilution method. The class given is functional. The method in brief: as §1
Test [4] deals with Streptococcus agalactiae. The test is described as follows: Antimicrobial activity against penicillin-resistant Streptococcus agalactiae B7 by agar dilution method. The format is functional. The method in brief:
as §1

Test [5] relates to Streptococcus agalactiae. The test is described as follows: Antimicrobial activity against penicillin-resistant Streptococcus agalactiae ATCC BAA-611 harboring PBP-2X V405A mutant gene by agar dilution method. The format is functional. The procedure, abridged:
as §1

Test [6] concerns Streptococcus agalactiae. The test is described as follows: Antimicrobial activity against penicillin-resistant Streptococcus agalactiae B40 by agar dilution method. The class given is functional. The procedure, abridged:
as §1

Test [7] concerns Streptococcus agalactiae. The test is described as follows: Antimicrobial activity against penicillin-resistant Streptococcus agalactiae B8 by agar dilution method. The class given is functional. The procedure, abridged: as §1
Test [8] has as its system Streptococcus agalactiae. The experiment in a line: Antimicrobial activity against penicillin-resistant Streptococcus agalactiae B502 by agar dilution method. The format is functional. The method in brief: as §1
Test [9] deals with Streptococcus agalactiae. The experiment in a line: Antimicrobial activity against penicillin-resistant Streptococcus agalactiae ATCC BAA-611 harboring PBP-2X Q557E mutant gene by agar dilution method. The format is functional. The procedure, abridged:
as §1

In test [10] the test system is Streptococcus agalactiae. The test is described as follows: Antimicrobial activity against penicillin-resistant Streptococcus agalactiae B10 by agar dilution method. The format is functional. The method in brief: as §1
Test [11] has as its system Streptococcus agalactiae. The experiment in a line: Antimicrobial activity against penicillin-resistant Streptococcus agalactiae B516 by agar dilution method. The class given is functional. The method in brief: as §1
Test [12] concerns Streptococcus agalactiae. The test is described as follows: Antimicrobial activity against penicillin-resistant Streptococcus agalactiae B513 by agar dilution method. The class given is functional. The procedure, abridged:
as §1

Test [13] deals with Streptococcus agalactiae. The test is described as follows: Antimicrobial activity against penicillin-resistant Streptococcus agalactiae B68 by agar dilution method. The format is functional. The procedure, abridged: as §1
Test [14] concerns Streptococcus agalactiae. The test is described as follows: Antimicrobial activity against penicillin-resistant Streptococcus agalactiae B6 by agar dilution method. The format is functional. The method in brief:
as §1

The test system of test [15] is Streptococcus agalactiae. The experiment in a line: Antimicrobial activity against penicillin-resistant Streptococcus agalactiae B12 by agar dilution method. The class given is functional. The procedure, abridged: as §1
The test system of test [16] is Streptococcus agalactiae. The test is described as follows: Antimicrobial activity against penicillin-susceptible Streptococcus agalactiae ATCC 12403 by agar dilution method.
The subject of test [17] is Streptococcus pneumoniae. The experiment in a line: Antimicrobial activity against Streptococcus pneumoniae ATCC 49619 by agar dilution method. The format is functional. The procedure, abridged:
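MIC by agar dilution per CLSI recommendations. The strain is a penicillin-susceptible S. pneumoniae quality-control strain, run alongside the clinical GBS isolates. β-lactams tested were penicillin G, penicillin V, ampicillin, oxacillin, cefazolin, cefepime, cefotaxime, ceftizoxime and meropenem.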

Test [18] relates to Streptococcus agalactiae. The test is described as follows: Antimicrobial activity against penicillin-resistant Streptococcus agalactiae B60 by agar dilution method. The class given is functional. The method in brief: as §1
For test [19], the system named is Streptococcus agalactiae. The experiment in a line: Antimicrobial activity against penicillin-resistant Streptococcus agalactiae B1 by agar dilution method. The class given is functional. The method in brief:
as §1

Converted amounts (≈) assume the structure as drawn.

For `CC1(C)S[C@@H]2[C@H](NC(=O)[C@H](N)c3ccccc3)C(=O)N2[C@H]1C(=O)O` [AMPICILLIN], the MIC in test [1] amounted to 0.5 µg/mL (≈ 1.43 µM); in test [2], 0.12 µg/mL (≈ 0.343 µM); in [3], 0.5 µg/mL (≈ 1.43 µM); in test [4] it was 0.12 µg/mL (≈ 0.343 µM); in test [5], 0.25 µg/mL (≈ 0.715 µM); in test [6], 0.12 µg/mL (≈ 0.343 µM). The MIC in test [7] worked out at 0.5 µg/mL (≈ 1.43 µM); in [8], 0.5 µg/mL (≈ 1.43 µM); in test [9] it was 0.12 µg/mL (≈ 0.343 µM); in test [10], 0.12 µg/mL (≈ 0.343 µM); in test [11] it was 0.25 µg/mL (≈ 0.715 µM); in test [12], 0.5 µg/mL (≈ 1.43 µM). The minimal inhibitory concentration (MIC) came out at 0.5 µg/mL (≈ 1.43 µM) in test [13]; 0.12 µg/mL (≈ 0.343 µM) in [14]; 0.25 µg/mL (≈ 0.715 µM) in test [15]; 0.12 µg/mL (≈ 0.343 µM) in test [16]; 0.12 µg/mL (≈ 0.343 µM) in test [17]; 0.25 µg/mL (≈ 0.715 µM) in [18]. The MIC in test [19] turned out to be 0.12 µg/mL (≈ 0.343 µM).

Take `Cc1nnc(SCC2=C(C(=O)O)N3C(=O)[C@@H](NC(=O)Cn4cnnn4)[C@H]3SC2)s1` [CEFAZOLIN]: the MIC in [1] was 1 µg/mL (≈ 2.2 µM); in test [2], 0.12 µg/mL (≈ 0.264 µM); in [3], 0.5 µg/mL (≈ 1.1 µM); in test [4], 0.5 µg/mL (≈ 1.1 µM); in [5] it was 0.5 µg/mL (≈ 1.1 µM); in test [6], 1 µg/mL (≈ 2.2 µM). The MIC in test [7] stood at 1 µg/mL (≈ 2.2 µM); in [8], 0.5 µg/mL (≈ 1.1 µM); in [9] it was 2 µg/mL (≈ 4.4 µM); in test [10], 1 µg/mL (≈ 2.2 µM); in test [11], 0.5 µg/mL (≈ 1.1 µM); in test [12], 1 µg/mL (≈ 2.2 µM). Moreover, the MIC in test [13] was 0.5 µg/mL (≈ 1.1 µM); in [14], 1 µg/mL (≈ 2.2 µM); in [15], 1 µg/mL (≈ 2.2 µM); in [16], 0.12 µg/mL (≈ 0.264 µM); in test [17] it was 1 µg/mL (≈ 2.2 µM); in test [18], 1 µg/mL (≈ 2.2 µM). In [19], this compound yielded an MIC of 2 µg/mL (≈ 4.4 µM).

As to `CO/N=C(\C(=O)N[C@@H]1C(=O)N2C(C(=O)[O-])=C(C[N+]3(C)CCCC3)CS[C@H]12)c1csc(N)n1` [CEFEPIME], the MIC in [1] is 0.5 µg/mL (≈ 1.04 µM); in test [2] it was 0.06 µg/mL (≈ 0.125 µM); in test [3], 0.25 µg/mL (≈ 0.52 µM); in test [4], 0.25 µg/mL (≈ 0.52 µM); in test [5], 0.5 µg/mL (≈ 1.04 µM); in test [6], 0.25 µg/mL (≈ 0.52 µM). Besides, the MIC was determined as 0.5 µg/mL (≈ 1.04 µM) in [7]; 0.5 µg/mL (≈ 1.04 µM) in [8]; 0.5 µg/mL (≈ 1.04 µM) in test [9]; 0.25 µg/mL (≈ 0.52 µM) in [10]; 0.5 µg/mL (≈ 1.04 µM) in test [11]; 1 µg/mL (≈ 2.08 µM) in [12]. Besides, the MIC in [13] worked out at 0.5 µg/mL (≈ 1.04 µM); in [14], 0.25 µg/mL (≈ 0.52 µM); in test [15] it was 0.5 µg/mL (≈ 1.04 µM); in [16] it was 0.06 µg/mL (≈ 0.125 µM); in [17] it was 0.03 µg/mL (≈ 0.0624 µM); in test [18], 0.25 µg/mL (≈ 0.52 µM). The MIC in [19] is 0.5 µg/mL (≈ 1.04 µM).

`CO/N=C(\C(=O)N[C@@H]1C(=O)N2C(C(=O)O)=C(COC(C)=O)CS[C@H]12)c1csc(N)n1` [CEFOTAXIME]: the MIC in test [1] stood at 0.25 µg/mL (≈ 0.549 µM); in test [2], 0.06 µg/mL (≈ 0.132 µM); in [3], 0.25 µg/mL (≈ 0.549 µM); in test [4] it was 0.12 µg/mL (≈ 0.263 µM); in [5], 0.12 µg/mL (≈ 0.263 µM); in test [6], 0.5 µg/mL (≈ 1.1 µM). For the same compound, the MIC in test [7] is 0.25 µg/mL (≈ 0.549 µM); in test [8], 0.25 µg/mL (≈ 0.549 µM); in test [9] it was 0.5 µg/mL (≈ 1.1 µM); in test [10] it was 0.5 µg/mL (≈ 1.1 µM); in test [11], 0.25 µg/mL (≈ 0.549 µM); in test [12], 1 µg/mL (≈ 2.2 µM). Further, the MIC in test [13] was 0.25 µg/mL (≈ 0.549 µM); in test [14], 1 µg/mL (≈ 2.2 µM); in test [15], 0.5 µg/mL (≈ 1.1 µM); in test [16] it was 0.06 µg/mL (≈ 0.132 µM); in test [17], 0.03 µg/mL (≈ 0.0659 µM); in test [18], 0.25 µg/mL (≈ 0.549 µM). The compound further came in with an MIC in [19] of 2 µg/mL (≈ 4.39 µM).

What is called MIC is the smallest concentration in the dilution series that meets the test's criterion for growth inhibition.
